In brackets after ≈: the same amount, converted by molar mass. Activity calls are given as the source filed them. No cut-off for these calls is given here.
Experiments:
[1] = test system: Mycobacterium tuberculosis; assay: Antitubercular activity against Mycobacterium tuberculosis H37Rv assessed as bacterial growth inhibition after 7 days by broth microdilution assay; format: functional; settings: 168 h, dose 0.03-64 µg/ml, time 7 day
Summary of the method: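 Compounds were tested in broth microdilution from 64 downward, incubated 37 °C for 7 days, then resazurin (PrestoBlue) added. MIC is the lowest concentration preventing the blue-to-pink change, run in triplicate, reporting the value obtained at least twice of three.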

[2] = test system: Mycobacterium tuberculosis; assay: Antimycobacterial activity against Mycobacterium tuberculosis H37Rv ATCC 27294 assessed as reduction in bacterial growth incubated for […] by broth microdilution assay; format: functional
[3] = Cytotoxicity against African green monkey vero cells assessed as reduction in cell viability measured after 72 hrs by MTT assay; format: cell-based; settings: chlorocebus sabaeus
Summary of the method: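 Vero cells seeded at ~10³ cells/well and grown 24 h at 37 °C, 5% CO₂, then exposed to compound (100 to 5 mg/l) for 72 h. MTT was added […] for 4 h and formazan dissolved in DMSO. CC50 is the lowest concentration giving 50% viability reduction. Doxorubicin was the positive control, run in triplicate.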

[4] = Selectivity index, ratio of CC50 for African green monkey Vero cells to MIC for Antitubercular activity against Mycobacterium tuberculosis H37Rv; format: toxicity; settings: read-out: Selectivity Index
Summary of the method: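 Selectivity index calculated as Vero CC50 (MTT, 72 h) divided by the H37Rv MIC from the resazurin broth microdilution assay.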

[5] = test system: Mycobacteroides abscessus; assay: Antimycobacterial activity against Mycobacterium abscessus ATCC 19977 assessed as visible growth inhibition incubated for 16 to 18 hrs; format: functional, organism-based; settings: time 16-18 hrs
[6] = test system: Mycolicibacterium fortuitum; assay: Antimycobacterial activity against Mycobacterium fortuitum ATCC 6841 assessed as visible growth inhibition incubated for 16 to 18 hrs; format: functional, organism-based; settings: time 16-18 hrs
Mycobacteroides chelonae = assay: Antimycobacterial activity against Mycobacterium chelonae ATCC 35752 assessed as visible growth inhibition incubated for 16 to 18 hrs; format: functional, organism-based; settings: time 16-18 hrs

Row | Compound | MIC [1] [µg/mL] | MIC [2] [µg/mL] | CC50 at 72 h [3] [µg/mL] | selectivity ratio [4] | Activity [5] | Activity [6] | Activity (Mycobacteroides chelonae) | MIC90 [1] [µg/mL]
1 | CN[C@@H]1[C@H](O[C@H]2[C@H](O[C@H]3[C@H](O)[C@@H](O)[C@H](N=C(N)N)[C@@H](O)[C@@H]3N=C(N)N)O[C@@H](C)[C@]2(O)C=O)O[C@@H](CO)[C@H](O)[C@H]1O [STREPTOMYCIN] | 0.5 (≈ 0.86 µM) | 2 (≈ 3.44 µM) | – | – | – | – | – | –
2 | COC(=O)c1cc(-c2cccc(NC(=O)c3ccc(/C=C/C(=O)c4ccccc4Br)cc3)c2)on1 | 1 (≈ 1.88 µM) | – | > 40 | > 40 | inactive | inactive | inactive | –
3 | COC(=O)c1cc(-c2cccc(NC(=O)c3ccc(C4OC4C(=O)c4ccc(Cl)cc4)cc3)c2)on1 (stereo not drawn) | 4 (≈ 7.95 µM) | – | > 20 | > 5 | inactive | inactive | inactive | –
4 | COC(=O)c1cc(-c2cccc(NC(=O)c3ccc(/C=C/C(=O)c4ccc(O)cc4)cc3)c2)on1 | > 64 | – | – | – | inactive | inactive | inactive | –
5 | COC(=O)c1cc(-c2cccc(NC(=O)c3ccc(/C=C/C(=O)c4ccccc4O)cc3)c2)on1 | 16 (≈ 34.2 µM) | – | – | – | inactive | inactive | inactive | –
6 | COC(=O)c1cc(-c2cccc(NC(=O)c3ccc(/C=C/C(=O)c4ccc(OC)cc4)cc3)c2)on1 | 4 (≈ 8.29 µM) | – | > 10 | > 2.5 | inactive | inactive | inactive | –
7 | COC(=O)c1cc(-c2cccc(NC(=O)c3ccc(/C=C/C(=O)c4ccc(C)c(F)c4)cc3)c2)on1 | 2 (≈ 4.13 µM) | – | > 50 | > 25 | inactive | inactive | inactive | –
8 | COC(=O)c1cc(-c2cccc(NC(=O)c3ccc(/C=C/C(=O)c4cc(OC)c(OC)c(OC)c4)cc3)c2)on1 | 1 (≈ 1.84 µM) | – | > 50 | > 50 | inactive | inactive | inactive | –
9 | COC(=O)c1cc(-c2cccc(NC(=O)c3ccc(/C=C/C(=O)c4ccc(F)cc4)cc3)c2)on1 | 4 (≈ 8.5 µM) | – | > 20 | > 5 | inactive | inactive | inactive | –
10 | COC(=O)c1cc(-c2cccc(NC(=O)c3ccc(/C=C/C(=O)c4cc(F)ccc4F)cc3)c2)on1 | 1 (≈ 2.05 µM) | – | > 40 | > 40 | inactive | inactive | inactive | –
11 | COC(=O)[C@H](NC(=O)c1cc(COc2ccc3sc(C)nc3c2)on1)c1ccccc1 | 0.61 (≈ 1.39 µM) | – | – | – | – | – | – | –
12 | CC[C@@H](CO)NCCN[C@@H](CC)CO [ETHAMBUTOL] | 1 (≈ 4.89 µM) | 1 (≈ 4.89 µM) | – | – | – | – | – | –
13 | COC(=O)c1cc(-c2cccc(NC(=O)/C=C/c3ccc(Cl)cc3)c2)on1 | 2 (≈ 5.22 µM) | – | – | – | inactive | inactive | inactive | –
14 | O=C(/C=C/c1ccc([N+](=O)[O-])o1)c1ccc(N2CCCCC2)cc1 | 0.06 (≈ 0.184 µM) | – | – | – | – | – | – | –
15 | COC(=O)c1cc(-c2cccc(NC(=O)c3ccc(/C=C/C(=O)c4cccc(C(F)(F)F)c4)cc3)c2)on1 | 1 (≈ 1.92 µM) | – | > 20 | > 20 | inactive | inactive | inactive | –
16 | CCCOc1ccc(C(=O)/C=C/c2ccc(C(=O)O)cc2)cc1 | 32 (≈ 103 µM) | – | < 10 | < 10 | – | – | – | –
17 | CCOC(=O)c1cc(COc2cc(C(F)(F)F)nc3cc(C(F)(F)F)cc(C(F)(F)F)c23)on1 | 0.39 (≈ 0.776 µM) | – | – | – | – | – | – | –
18 | COC(=O)c1cc(-c2cccc(NC(=O)c3ccc(/C=C/C(=O)c4cccc(Br)c4)cc3)c2)on1 | 4 (≈ 7.53 µM) | – | > 100 | > 25 | inactive | inactive | inactive | –
19 | COC(=O)c1cc(-c2cccc(NC(=O)c3ccc(/C=C/C(=O)c4ccc(Br)cc4)cc3)c2)on1 | 1 (≈ 1.88 µM) | – | > 20 | > 2 | inactive | inactive | inactive | –
20 | CCOC(=O)c1cc(-c2cccc(OCc3cccc(C(F)(F)F)c3)c2)on1 | 0.23 (≈ 0.588 µM) | – | – | – | – | – | – | –
21 | COC(=O)c1cc(-c2cccc(NC(=O)c3ccc(/C=C/C(=O)c4cccnc4)cc3)c2)on1 | 64 (≈ 141 µM) | – | – | – | inactive | inactive | inactive | –
22 | COC(=O)c1cc(-c2cccc(NC(=O)c3ccc(/C=C/C(=O)c4cccs4)cc3)c2)on1 | 32 (≈ 69.8 µM) | – | – | – | inactive | inactive | inactive | –

Row | Compound | MIC [1] [µg/mL] | MIC [2] [µg/mL] | CC50 at 72 h [3] [µg/mL] | selectivity ratio [4] | Activity [5] | Activity [6] | Activity (Mycobacteroides chelonae) | MIC90 [1] [µg/mL]
23 | COC(=O)c1cc(-c2cccc(NC(=O)c3ccc(/C=C/C(=O)c4ccc(OC)c(OC)c4)cc3)c2)on1 | 1 (≈ 1.95 µM) | – | > 50 | > 50 | inactive | inactive | inactive | –
24 | COC(=O)c1cc(-c2cccc(NC(=O)c3ccc(/C=C/C(=O)c4cccc([N+](=O)[O-])c4)cc3)c2)on1 | 2 (≈ 4.02 µM) | – | > 40 | > 20 | inactive | inactive | inactive | –
25 | COC(=O)c1cc(-c2cccc(NC(=O)c3ccc(/C=C/C(=O)c4ccc(C)c([N+](=O)[O-])c4)cc3)c2)on1 | 4 (≈ 7.82 µM) | – | > 80 | > 20 | inactive | inactive | inactive | –
26 | COC(=O)c1cc(-c2cccc(NC(=O)c3ccc(/C=C/C(=O)c4ccc5c(c4)OCO5)cc3)c2)on1 | 2 (≈ 4.03 µM) | – | > 40 | > 20 | inactive | inactive | inactive | –
27 | O=C(/C=C/c1ccc(-n2ccnc2)cc1)c1ccc(OCc2cc(F)ccc2F)cc1 | 0.78 (≈ 1.87 µM) | – | – | – | – | – | – | –
28 | COC(=O)c1cc(-c2cccc(NC(=O)c3ccc(/C=C/C(=O)c4cccc(OC)c4)cc3)c2)on1 | 2 (≈ 4.15 µM) | – | > 100 | > 50 | inactive | inactive | inactive | –
29 | O=C(O)c1ccc(C(=O)/C=C/c2ccc3ccccc3c2)cc1 | 0.5 (≈ 1.65 µM) | – | – | – | – | – | – | –
30 | NNC(=O)c1ccncc1 [ISONIAZID] | 0.03 (≈ 0.219 µM) | 0.03 (≈ 0.219 µM) | – | – | – | – | – | –
31 | CCOC(=O)c1cc(-c2cccc(NC(=O)c3cccc(C(F)(F)F)c3)c2)on1 | 64 (≈ 158 µM) | – | – | – | – | – | – | –
32 | COC(=O)c1cc(-c2cccc(NC(=O)c3ccc(/C=C/C(=O)c4ccc([N+](=O)[O-])cc4)cc3)c2)on1 | 2 (≈ 4.02 µM) | – | > 20 | > 10 | inactive | inactive | inactive | –
33 | O=C(O)c1ccc(/C=C/C(=O)c2ccc(Cl)cc2)cc1 | 4 (≈ 14 µM) | – | < 10 | < 10 | – | – | – | –
34 | COC(=O)c1cc(-c2cccc(NC(=O)c3ccc(/C=C/C(=O)c4ccccc4OC)cc3)c2)on1 | 1 (≈ 2.07 µM) | – | > 40 | > 40 | inactive | inactive | inactive | –
35 | COC(=O)c1cc(-c2cccc(NC(=O)c3ccc(/C=C/C(=O)c4cccc(F)c4)cc3)c2)on1 | 2 (≈ 4.25 µM) | – | > 40 | > 20 | inactive | inactive | inactive | –
36 | O=C(/C=C/c1c[nH]c2ccccc12)c1cccs1 | 49.9 (≈ 197 µM) | – | – | – | – | – | – | –
37 | CC(C)Cc1ccc(C(=O)/C=C/c2ccc(C(=O)O)cc2)cc1 | 32 (≈ 104 µM) | – | < 10 | < 10 | – | – | – | –
38 | CCOC(=O)c1nnn(-c2cccc(NC(=O)c3ccc(/C=C/C(=O)c4ccc(Cl)cc4)cc3)c2)c1C | > 64 | – | – | – | inactive | – | – | –
39 | COc1ccc(OC)c(/C=C/C(=O)c2ccc(Nc3ccnc4cc(Cl)ccc34)cc2)c1 | 3.12 (≈ 7.01 µM) | – | – | – | – | – | – | –
40 | COC(=O)c1cc(-c2cccc(NC(=O)c3ccc(/C=C/C(=O)c4ccccc4)cc3)c2)on1 | 1 (≈ 2.21 µM) | – | > 50 | > 50 | inactive | inactive | inactive | –
41 | COC(=O)c1cc(-c2cccc(NC(=O)c3ccc(/C=C/C(=O)c4ccc(OC)c([N+](=O)[O-])c4)cc3)c2)on1 | 1 (≈ 1.9 µM) | – | > 40 | > 40 | inactive | inactive | inactive | –
42 | COC(=O)c1cc(-c2cccc(NC(=O)c3ccc(OCc4ccc(Cl)cc4)cc3)c2)on1 | 1 (≈ 2.16 µM) | – | > 80 | > 80 | inactive | inactive | inactive | –
43 | Cc1ccc(Nc2nc(-c3cc(C(=O)Nc4ccccn4)no3)c(C)s2)cc1 | – | – | – | – | – | – | – | 0.06 (≈ 0.153 µM)
